Data from ChEMBL document CHEMBL1221219, “Selective blockade of 2-arachidonoylglycerol hydrolysis produces cannabinoid behavioral effects” (Nat Chem Biol, 2009).
Activity calls are given as the source filed them. The rule behind the calls is not given here.

Assays:
[1] = biological target: Cannabinoid receptor 2 (Homo sapiens) (UniProt P34972); experiment: Displacement of [3H]CP-55940 from CB2 expressed in CHO cells after 90 mins by liquid scintillation; type: cell-based
[2] = biological target: T1, Diacylglycerol lipase-beta (Homo sapiens) (UniProt Q8NCG7); experiment: Inhibition of recombinant DAGLbeta expressed in HEK293 cells assessed as hydrolysis of 1-stearoyl-2-arachidonoyl-glycerol to 2-AG at 10 uM after 30 mins by LC-MS method; type: cell-based
T1 sequence (whole entry): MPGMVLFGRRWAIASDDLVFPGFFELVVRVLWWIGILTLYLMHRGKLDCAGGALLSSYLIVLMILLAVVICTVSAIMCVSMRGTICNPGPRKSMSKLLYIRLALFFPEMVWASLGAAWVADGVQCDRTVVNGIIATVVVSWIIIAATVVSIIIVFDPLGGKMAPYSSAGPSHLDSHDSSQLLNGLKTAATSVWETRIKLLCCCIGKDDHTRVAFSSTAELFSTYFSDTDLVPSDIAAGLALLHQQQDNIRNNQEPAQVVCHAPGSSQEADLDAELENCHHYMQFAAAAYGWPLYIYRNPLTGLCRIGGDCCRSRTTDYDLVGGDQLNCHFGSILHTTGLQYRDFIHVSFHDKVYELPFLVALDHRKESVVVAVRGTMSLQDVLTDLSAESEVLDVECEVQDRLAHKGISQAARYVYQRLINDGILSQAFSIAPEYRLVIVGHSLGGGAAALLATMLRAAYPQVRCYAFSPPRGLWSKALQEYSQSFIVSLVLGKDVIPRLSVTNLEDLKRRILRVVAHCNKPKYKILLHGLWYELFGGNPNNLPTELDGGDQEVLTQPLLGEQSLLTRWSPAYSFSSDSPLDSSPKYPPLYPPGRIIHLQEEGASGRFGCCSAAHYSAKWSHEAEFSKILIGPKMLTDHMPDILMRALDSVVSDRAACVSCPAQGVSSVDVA

Mus musculus [3] = experiment: Inhibition of FAAH in C57B1/6J mouse brain membrane at 4 mg/kg, ip after 4 hrs by competitive activity-based protein profiling method relative to control; type: functional; details: route intraperitoneal
Summary of the method: (§1)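 Male C57Bl/6J mice (6-8 weeks, 20-26 g) given inhibitor i.p. in 4:1 v/v PEG300:Tween80 at 4 ul g^-1 (4-40 mg kg^-1); vehicle controls. Brain membrane proteomes (1 mg ml^-1 in PBS) labelled with FP-rhodamine (2 μM) for 30 min at room temperature. Readout by SDS-PAGE and in-gel fluorescence scanning, compared with vehicle.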

Mus musculus [4] = experiment: Inhibition of MAGL in intraperitoneally dosed C57B1/6J mouse brain membrane assessed as increase in 2-AG level after 4 hrs relative to control; type: functional, organism-based
Summary of the method: (§2)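 Male C57Bl/6J mice dosed i.p. in 4:1 v/v PEG300:Tween80, with vehicle controls; killed at set times (0.5-24 h, or 4 h). Brain membrane 2-AG hydrolysis measured by LC-MS substrate assay, and brain 2-AG measured by lipid LC-MS, relative to vehicle.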

Mus musculus [5] = experiment: Inhibition of FAAH in C57B1/6J mouse brain membrane at 16 mg/kg, ip after 4 hrs by competitive activity-based protein profiling method relative to control; type: functional; parameters: scale not given: the % may be the effect or the level left; details: route intraperitoneal; summary of the method: as §1
Mus musculus [6] = experiment: Inhibition of FAAH in C57B1/6J mouse brain membrane at 16 mg/kg, ip after 4 hrs by competitive activity-based protein profiling-MudPIT method; type: functional, organism-based; parameters: dose 16 mg/kg
Summary of the method: (§3)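 After i.p. dosing in 4:1 PEG300:Tween80, male C57Bl/6J mice were killed at 4 h. Brain membrane proteomes from treated and vehicle mice were labelled with FP-biotin. Labelled proteins were enriched on avidin, digested on-bead with trypsin and analysed by multidimensional LC-MS. Proteins were identified by SEQUEST, and dosed samples were compared with vehicle.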

Mus musculus [7] = experiment: Inhibition of PREPL in C57B1/6J mouse brain membrane at 16 mg/kg, ip after 4 hrs by competitive activity-based protein profiling-MudPIT method; type: functional, organism-based; parameters: dose 16 mg/kg; summary of the method: as §3
Mus musculus [8] = experiment: Inhibition of GPID in C57B1/6J mouse brain membrane at 16 mg/kg, ip after 4 hrs by competitive activity-based protein profiling-MudPIT method; type: functional, organism-based; parameters: dose 16 mg/kg; summary of the method: as §3
Mus musculus [9] = experiment: Inhibition of PPME1 in C57B1/6J mouse brain membrane at 16 mg/kg, ip after 4 hrs by competitive activity-based protein profiling-MudPIT method; type: functional, organism-based; parameters: dose 16 mg/kg; summary of the method: as §3
Mus musculus [10] = experiment: Inhibition of ABHD10 in C57B1/6J mouse brain membrane at 16 mg/kg, ip after 4 hrs by competitive activity-based protein profiling-MudPIT method; type: functional, organism-based; parameters: dose 16 mg/kg
Summary of the method: (§4)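 Mice were dosed 16 mg kg^-1 i.p. or vehicle and killed at 4 h. Brain membrane proteomes were labelled with FP-biotin, avidin-enriched, trypsin-digested on bead, analysed by multidimensional LC-MS and identified by SEQUEST.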

Mus musculus [11] = experiment: Inhibition of DPP9 in C57B1/6J mouse brain membrane at 16 mg/kg, ip after 4 hrs by competitive activity-based protein profiling-MudPIT method; type: functional, organism-based; parameters: dose 16 mg/kg; summary of the method: as §4
Mus musculus [12] = experiment: Inhibition of FAM108A1 in C57B1/6J mouse brain membrane at 16 mg/kg, ip after 4 hrs by competitive activity-based protein profiling-MudPIT method; type: functional, organism-based; parameters: dose 16 mg/kg; summary of the method: as §3
Mus musculus [13] = experiment: Inhibition of AARE in C57B1/6J mouse brain membrane at 16 mg/kg, ip after 4 hrs by competitive activity-based protein profiling-MudPIT method; type: functional, organism-based; parameters: dose 16 mg/kg; summary of the method: as §4
Mus musculus [14] = experiment: Inhibition of 2210412D01 gene in C57B1/6J mouse brain membrane at 16 mg/kg, ip after 4 hrs by competitive activity-based protein profiling-MudPIT method; type: functional, organism-based; parameters: dose 16 mg/kg; summary of the method: as §4
Mus musculus [15] = experiment: Change in arachidonic acid levels in intraperitoneally dosed C57B1/6J mouse brain by LC-MS; type: functional, organism-based
Summary of the method: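 Male C57Bl/6J mice given 4, 8, 16 or 40 mg kg^-1 i.p. in 4:1 PEG300:Tween80 at 4 μl g^-1, or vehicle, and killed after 4 h. Whole-brain lipids were quantified by LC-MS.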

Mus musculus [16] = experiment: Inhibition of MAGL in C57B1/6J mouse brain membrane assessed as inhibition of 2-AG hydrolysis activity at 16 mg/kg, ip upto 24 hrs by competitive activity-based protein profiling method relative to control; type: functional; details: route intraperitoneal; summary of the method: as §2
Mus musculus [17] = experiment: Inhibition of MAGL in C57B1/6J mouse brain membrane assessed as increase in 2-AG level at 16 mg/kg, ip upto 24 hrs by competitive activity-based protein profiling method relative to control; type: functional; details: route intraperitoneal; summary of the method: as §2
Mus musculus [18] = experiment: Visceral analgesic activity against C57B1/6J mouse assessed as inhibition of acetic acid-induced writhing response for 20 mins at 16 mg/kg, ip pretreated 2 hr before acetic acid challenge; type: functional, organism-based; parameters: dose 16 mg/kg
Summary of the method: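 Male C57Bl/6J mice (6-8 weeks) dosed 16 mg kg^-1 i.p. in 4:1 v/v PEG300:Tween80, with vehicle controls. Assessed in the tetrad test for cannabinoid effects or in the acetic acid-induced abdominal stretching assay.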

Mus musculus [19] = experiment: Induction of hypomotility in CB1 receptor deficient C57B1/6J mouse at 16 mg/kg, ip; type: functional, organism-based; parameters: dose 16 mg/kg
Summary of the method: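 Male C57Bl/6J mice, 6-8 weeks, 20-26 g, given 16 mg kg^-1 i.p. in 4:1 v/v PEG300:Tween80 at 4 μl g^-1; vehicle controls received PEG300:Tween80 alone. Cannabinoid effects were scored in the tetrad test.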

Cannabinoid receptor 2 (Homo sapiens), sequence (P34972 whole entry): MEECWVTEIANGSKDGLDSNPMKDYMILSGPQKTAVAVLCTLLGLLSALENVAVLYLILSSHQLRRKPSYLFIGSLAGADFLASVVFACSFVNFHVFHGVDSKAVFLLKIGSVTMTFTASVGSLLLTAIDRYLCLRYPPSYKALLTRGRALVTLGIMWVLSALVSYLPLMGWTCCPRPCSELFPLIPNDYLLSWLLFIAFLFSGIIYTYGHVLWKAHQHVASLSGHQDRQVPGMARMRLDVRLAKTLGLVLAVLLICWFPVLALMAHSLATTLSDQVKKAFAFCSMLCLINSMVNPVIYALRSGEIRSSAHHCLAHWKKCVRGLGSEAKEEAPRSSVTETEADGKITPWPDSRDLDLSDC

O=C(Oc1ccc([N+](=O)[O-])cc1)N1CCC(C(O)(c2ccc3c(c2)OCO3)c2ccc3c(c2)OCO3)CC1
Activity [1]: inactive
inhibition [2]: inactive
inhibition in vivo at 4 mg/kg (Mus musculus [3]): < 20%
inhibition (Mus musculus [4]): Dose-dependent effect
Activity (Mus musculus [5]): 35%
inhibition (Mus musculus [6]): inactive
inhibition (Mus musculus [7]): inactive
inhibition (Mus musculus [8]): inactive
inhibition (Mus musculus [9]): inactive
inhibition (Mus musculus [10]): inactive
inhibition (Mus musculus [11]): inactive
inhibition (Mus musculus [12]): inactive
inhibition (Mus musculus [13]): inactive
inhibition (Mus musculus [14]): inactive
Activity (Mus musculus [15]): inactive
inhibition in vivo at 16 mg/kg (Mus musculus [16]): > 80%
inhibition in vivo at 16 mg/kg (Mus musculus [17]): > 80%
Activity (Mus musculus [18]): Active
Activity (Mus musculus [19]): inactive
